Consider 30 sequences from the array DNA melting data of Ke et al. (doi:10.1101/2024.01.08.574731).

The nature of data set [1]: folding enthalpy; higher = less favourable; fluorescence melt of hairpins on a sequencing array, two-state fit. The conditions noted are these: sodium 0.088 M. An outline of the steps:
(§1)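 Melting temperature and folding enthalpy were obtained by bootstrapped two-state fitting. Fits used Cy3 fluorescence of library hairpins with annealed Cy3 and quencher oligos on a sequenced MiSeq flow cell, imaged in 50 mM Na-HEPES pH 8.0, 25 mM NaCl in 2.5 °C steps up to 60 °C and normalised to pre-quench Cy3 and control constructs. Four replicates were combined by inverse-variance weighting, and fitted temperatures were raised by 9.35 °C to match UV melts.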

Data set [2] can be described thus: melting temperature; fluorescence melt of hairpins on a sequencing array, two-state fit, raised by 9.35 °C to match UV melts. The conditions noted are these: sodium 0.088 M. An outline of the steps:
as §1

Regarding CGAGCGGAAACGCTATCG ((((((....)))..))), in data set [1], the folding enthalpy is -13.1 kcal/mol. In addition, the Tm in data set [2] stood at 35.1 °C.

Take CGAGCGGAAACGCTGTCG ((((((....)))..))): the folding enthalpy in data set [1] was -11.2 kcal/mol. The Tm in data set [2] amounted to 43 °C.

CGAGCTCGGAAACGATCG (((..(((....)))))): in data set [1], the folding enthalpy is -6.9 kcal/mol. In addition, the Tm in data set [2] was determined as 27.9 °C.

Regarding CGAGGCGGAAACGCGTCG (((.(((....))).))), the folding enthalpy in data set [1] is -32.1 kcal/mol. For the same sequence, the Tm in data set [2] worked out at 62.5 °C.

In the case of CGAGGGAAACCTCG (((((....))))), in data set [1], the folding enthalpy was -25.4 kcal/mol. Moreover, the Tm in data set [2] amounted to 53.7 °C.

Take CGAGTCGGAAACGAGTCG (((.(((....))).))): the folding enthalpy in data set [1] is -35.9 kcal/mol. The Tm in data set [2] worked out at 55.9 °C.

As for CGAGTTCGGAAACGATCG (((..(((....)))))), in data set [1], the folding enthalpy was -10.2 kcal/mol. The Tm in data set [2] worked out at 30.8 °C.

For CGATACGGAAACGTCTCG (((.(((....))).))), the folding enthalpy in data set [1] is -33.7 kcal/mol. Moreover, in data set [2], the Tm stood at 42 °C.

Turning to CGATACGGAAACGTGTCG (((.(((....))).))), the folding enthalpy in data set [1] is -51.4 kcal/mol. Also, in data set [2], the Tm was 52.8 °C.

For the sequence CGATACGGAAACGTTTCG (((.(((....))).))), the folding enthalpy in data set [1] is -34.6 kcal/mol. The Tm in data set [2] was 45.9 °C.

In the case of CGATAGAAATATCG (((((....))))), the folding enthalpy in data set [1] was -19.8 kcal/mol. Also, in data set [2], the Tm turned out to be 39.1 °C.

As for CGATAGCGGAAACGCTCG (((..(((....)))))), in data set [1], the folding enthalpy was -13.9 kcal/mol. Also, the Tm in data set [2] turned out to be 41 °C.

As for CGATATCGGAAACGATCG (((..(((....)))))), the folding enthalpy in data set [1] is -16.8 kcal/mol. In data set [2], the Tm was 35.3 °C.

For CGATCACGGAAACGTTCG (((..(((....)))))), the folding enthalpy in data set [1] was -17.2 kcal/mol. Further, the Tm in data set [2] worked out at 35.5 °C.

For the sequence CGATCGGAAACGATCTCG ((((((....)))..))), in data set [1], the folding enthalpy was -12.1 kcal/mol. In addition, the Tm in data set [2] turned out to be 36.9 °C.

In the case of CGATCTCGGAAACGATCG (((..(((....)))))), the folding enthalpy in data set [1] is -20.3 kcal/mol. Moreover, the Tm in data set [2] amounted to 36.7 °C.

On to CGATTACGGAAACGTTCG (((..(((....)))))), for which the folding enthalpy in data set [1] is -21.5 kcal/mol. In addition, the Tm in data set [2] came out at 38.5 °C.

As to CGCAACCGGAAACGGGCG (((..(((....)))))), in data set [1], the folding enthalpy is -20.8 kcal/mol. The Tm in data set [2] was 50.1 °C.

For the sequence CGCAACGGAAACGTAGCG (((.(((....))).))), the folding enthalpy in data set [1] was -38 kcal/mol. Besides, the Tm in data set [2] turned out to be 53.4 °C.

On to CGCACGCGGAAACGCGCG (((..(((....)))))), for which the folding enthalpy in data set [1] is -9.61 kcal/mol. For the same sequence, the Tm in data set [2] turned out to be 57 °C.

For the sequence CGCACGGAAACGTACGCG ((((((....)))..))), in data set [1], the folding enthalpy is -22.1 kcal/mol. Also, the Tm in data set [2] is 46.1 °C.

As to CGCACGGAAACGTGTGCG ((((((....)))..))), the folding enthalpy in data set [1] is -17.6 kcal/mol. The Tm in data set [2] was 57.5 °C.

CGCACGGAAACGTTAGCG ((((((....)))..))): the folding enthalpy in data set [1] was -31.9 kcal/mol. The Tm in data set [2] worked out at 44.8 °C.

Consider CGCAGCCGGAAACGGGCG (((..(((....)))))), for which the folding enthalpy in data set [1] was -20 kcal/mol. The Tm in data set [2] was determined as 47.9 °C.

On to CGCATCGGAAACGAAGCG (((.(((....))).))), for which the folding enthalpy in data set [1] is -31.2 kcal/mol. Further, the Tm in data set [2] stood at 51.7 °C.

Consider CGCATCGGAAACGAGCG (((.(((....)))))), for which the folding enthalpy in data set [1] is -31.8 kcal/mol. Besides, the Tm in data set [2] was 49.5 °C.

For the sequence CGCATGCGGAAACGCGCG (((..(((....)))))), in data set [1], the folding enthalpy was -20.8 kcal/mol. Moreover, in data set [2], the Tm was found to be 52.1 °C.

Consider CGCCACCGGAAACGGGCG (((..(((....)))))), for which the folding enthalpy in data set [1] was -26.2 kcal/mol. The Tm in data set [2] came out at 49.3 °C.

As for CGCCACGGAAACGTAGCG (((.(((....))).))), in data set [1], the folding enthalpy was -37.7 kcal/mol. In addition, in data set [2], the Tm was 50.1 °C.

CGCCACGGAAACGTCGCG (((.(((....))).))): in data set [1], the folding enthalpy is -39.2 kcal/mol. The Tm in data set [2] was determined as 48.3 °C.
